For data set [1], the target named is Serine/threonine-protein kinase mTOR (Homo sapiens, UniProt P42345). Kind of data set: Inhibition of mTOR.
Data set [2] has as its target Phosphatidylinositol 4,5-bisphosphate 3-kinase catalytic subunit alpha isoform (Homo sapiens, UniProt P42336). Kind of data set: Inhibition of PI3Kalpha.
The species entered for the next data set is Homo sapiens. Kind of data set: Selectivity ratio of IC50 for PI3Kalpha to IC50 for mTOR. The method, boiled down: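 Selectivity is calculated as the IC50 against PI3K divided by the IC50 against mTOR.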
A further data set relates to LNCaP. Description: Cytotoxicity against human LNCAP cells. In kind it is functional, cell-based.
The target of data set [3] is Tyrosine-protein kinase Lyn (Homo sapiens, UniProt P07948). Description: Inhibition of LYN A.
Sequence of Tyrosine-protein kinase Lyn (P07948 whole entry): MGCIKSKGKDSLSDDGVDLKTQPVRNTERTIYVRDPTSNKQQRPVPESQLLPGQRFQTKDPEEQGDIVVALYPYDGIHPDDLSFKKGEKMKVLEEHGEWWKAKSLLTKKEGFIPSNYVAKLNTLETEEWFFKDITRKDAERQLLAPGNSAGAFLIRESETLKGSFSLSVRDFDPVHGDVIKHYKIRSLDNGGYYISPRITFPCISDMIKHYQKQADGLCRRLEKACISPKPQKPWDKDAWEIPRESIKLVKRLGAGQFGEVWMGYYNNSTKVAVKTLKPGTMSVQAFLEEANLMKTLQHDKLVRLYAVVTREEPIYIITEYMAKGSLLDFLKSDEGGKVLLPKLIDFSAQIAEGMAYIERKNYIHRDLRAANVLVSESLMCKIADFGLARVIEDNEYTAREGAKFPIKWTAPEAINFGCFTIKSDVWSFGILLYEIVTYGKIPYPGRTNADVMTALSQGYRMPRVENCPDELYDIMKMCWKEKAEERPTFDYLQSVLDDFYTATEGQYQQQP
Data set [4] deals with Glycogen synthase kinase-3 beta (Homo sapiens, UniProt P49841). Kind of data set: Inhibition of GSK3-beta.
Sequence of Glycogen synthase kinase-3 beta (P49841 whole entry): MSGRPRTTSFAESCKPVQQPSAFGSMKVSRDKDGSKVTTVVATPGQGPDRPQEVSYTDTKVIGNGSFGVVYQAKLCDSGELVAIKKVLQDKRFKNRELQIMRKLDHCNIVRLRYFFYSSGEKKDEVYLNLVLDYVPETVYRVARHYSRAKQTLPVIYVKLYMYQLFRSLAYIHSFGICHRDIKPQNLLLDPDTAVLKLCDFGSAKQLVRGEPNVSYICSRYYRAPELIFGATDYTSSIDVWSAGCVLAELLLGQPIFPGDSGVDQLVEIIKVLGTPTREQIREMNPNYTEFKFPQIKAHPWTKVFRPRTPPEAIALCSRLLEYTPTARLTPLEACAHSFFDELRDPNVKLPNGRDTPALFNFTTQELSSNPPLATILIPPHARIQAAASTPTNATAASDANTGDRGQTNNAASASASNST
Data set [5] concerns the target Cyclin-dependent kinase 2 (Homo sapiens, UniProt P24941). Kind of data set: Inhibition of CDK2.
For data set [6], the target named is Tyrosine-protein kinase ABL1 (Homo sapiens, UniProt P00519). Description: Inhibition of ABL1.
Sequence of Tyrosine-protein kinase ABL1 (P00519 whole entry): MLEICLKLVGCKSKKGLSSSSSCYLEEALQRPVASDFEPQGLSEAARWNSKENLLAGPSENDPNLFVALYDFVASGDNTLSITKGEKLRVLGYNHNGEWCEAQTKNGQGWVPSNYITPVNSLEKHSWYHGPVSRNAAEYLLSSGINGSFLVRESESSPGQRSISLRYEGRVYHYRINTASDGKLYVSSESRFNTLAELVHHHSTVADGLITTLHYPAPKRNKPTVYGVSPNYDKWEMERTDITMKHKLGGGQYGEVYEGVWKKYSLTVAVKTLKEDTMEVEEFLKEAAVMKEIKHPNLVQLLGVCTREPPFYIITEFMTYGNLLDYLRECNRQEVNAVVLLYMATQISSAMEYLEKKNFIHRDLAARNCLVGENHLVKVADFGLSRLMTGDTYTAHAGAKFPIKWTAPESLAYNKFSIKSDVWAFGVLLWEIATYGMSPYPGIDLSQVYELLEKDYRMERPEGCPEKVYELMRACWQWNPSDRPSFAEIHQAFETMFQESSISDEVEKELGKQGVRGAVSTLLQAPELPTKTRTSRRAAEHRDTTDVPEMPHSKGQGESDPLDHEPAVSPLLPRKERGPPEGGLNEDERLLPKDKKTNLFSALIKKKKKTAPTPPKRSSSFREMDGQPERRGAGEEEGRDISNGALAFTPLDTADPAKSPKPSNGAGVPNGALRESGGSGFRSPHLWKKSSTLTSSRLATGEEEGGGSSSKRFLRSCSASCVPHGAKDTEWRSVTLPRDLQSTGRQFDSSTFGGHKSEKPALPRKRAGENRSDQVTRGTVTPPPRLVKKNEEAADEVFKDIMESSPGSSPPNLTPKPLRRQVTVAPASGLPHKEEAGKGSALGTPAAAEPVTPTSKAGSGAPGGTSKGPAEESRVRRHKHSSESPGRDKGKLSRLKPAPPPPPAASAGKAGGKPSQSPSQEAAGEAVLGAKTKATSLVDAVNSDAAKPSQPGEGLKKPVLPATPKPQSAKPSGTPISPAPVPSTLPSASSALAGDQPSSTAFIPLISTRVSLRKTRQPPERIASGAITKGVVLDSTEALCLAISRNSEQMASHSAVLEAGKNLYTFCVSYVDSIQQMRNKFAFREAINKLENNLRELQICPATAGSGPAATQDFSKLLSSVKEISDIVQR
The target in data set [7] is Ribosomal protein S6 kinase alpha-1 (Homo sapiens, UniProt Q15418). Kind of data set: Inhibition of RSK1.
Data set [8] deals with Glycogen synthase kinase-3 alpha (Homo sapiens, UniProt P49840). Kind of data set: Inhibition of GSK3alpha.
Sequence of Glycogen synthase kinase-3 alpha (P49840 whole entry): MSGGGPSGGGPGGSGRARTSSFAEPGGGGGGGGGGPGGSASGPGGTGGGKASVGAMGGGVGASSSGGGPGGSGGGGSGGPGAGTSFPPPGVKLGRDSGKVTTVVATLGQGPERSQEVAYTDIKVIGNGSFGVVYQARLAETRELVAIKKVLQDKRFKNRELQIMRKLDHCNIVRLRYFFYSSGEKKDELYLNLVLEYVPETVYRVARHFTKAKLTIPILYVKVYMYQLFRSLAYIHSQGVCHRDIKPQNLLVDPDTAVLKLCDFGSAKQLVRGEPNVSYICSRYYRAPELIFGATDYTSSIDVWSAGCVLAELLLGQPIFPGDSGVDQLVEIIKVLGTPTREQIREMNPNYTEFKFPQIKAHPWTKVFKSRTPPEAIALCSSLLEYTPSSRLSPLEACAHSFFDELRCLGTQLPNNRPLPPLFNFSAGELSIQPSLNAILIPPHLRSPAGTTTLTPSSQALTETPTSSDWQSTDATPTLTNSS
In data set [9] the target is Cyclin-dependent kinase 1 (Homo sapiens, UniProt P06493). Kind of data set: Inhibition of CDK1.
Data set [10] has as its target Tyrosine-protein kinase HCK (Homo sapiens, UniProt P08631). Description: Inhibition of HCK.
Another data set has as its target Aurora kinase B (Homo sapiens, UniProt Q96GD4). Kind of data set: Inhibition of Aurora B.
Data set [11] concerns the target Fibroblast growth factor receptor 1 (Homo sapiens, UniProt P11362).
The target in data set [12] is MAP kinase-activated protein kinase 2 (Homo sapiens, UniProt P49137).
Sequence of MAP kinase-activated protein kinase 2 (P49137 whole entry): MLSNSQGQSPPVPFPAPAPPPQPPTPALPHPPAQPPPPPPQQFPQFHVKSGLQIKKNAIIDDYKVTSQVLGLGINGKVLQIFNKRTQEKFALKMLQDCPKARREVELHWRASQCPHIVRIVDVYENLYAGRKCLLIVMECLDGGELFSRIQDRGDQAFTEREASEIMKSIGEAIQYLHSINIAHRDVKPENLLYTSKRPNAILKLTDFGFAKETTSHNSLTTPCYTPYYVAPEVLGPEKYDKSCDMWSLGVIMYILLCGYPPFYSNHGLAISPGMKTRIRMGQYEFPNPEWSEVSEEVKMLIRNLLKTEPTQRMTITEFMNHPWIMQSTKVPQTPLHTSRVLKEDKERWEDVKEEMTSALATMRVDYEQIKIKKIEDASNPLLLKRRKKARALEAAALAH
Data set [13] concerns the target Mitogen-activated protein kinase 1 (Homo sapiens, UniProt P28482).
The nature of data set [14]: Half life in mouse microsomes in phase 1 using NADPH as a cofactor. In kind it is ADME, Microsome.
The nature of data set [15]: Half life in mouse microsomes in phase 1/2 using NADPH and UDPGA as a cofacto. In kind it is ADME, Microsome.

The structures appear in SMILES notation.

Sequence of Phosphatidylinositol 4,5-bisphosphate 3-kinase catalytic subunit alpha isoform (P42336 whole entry, canonical isoform): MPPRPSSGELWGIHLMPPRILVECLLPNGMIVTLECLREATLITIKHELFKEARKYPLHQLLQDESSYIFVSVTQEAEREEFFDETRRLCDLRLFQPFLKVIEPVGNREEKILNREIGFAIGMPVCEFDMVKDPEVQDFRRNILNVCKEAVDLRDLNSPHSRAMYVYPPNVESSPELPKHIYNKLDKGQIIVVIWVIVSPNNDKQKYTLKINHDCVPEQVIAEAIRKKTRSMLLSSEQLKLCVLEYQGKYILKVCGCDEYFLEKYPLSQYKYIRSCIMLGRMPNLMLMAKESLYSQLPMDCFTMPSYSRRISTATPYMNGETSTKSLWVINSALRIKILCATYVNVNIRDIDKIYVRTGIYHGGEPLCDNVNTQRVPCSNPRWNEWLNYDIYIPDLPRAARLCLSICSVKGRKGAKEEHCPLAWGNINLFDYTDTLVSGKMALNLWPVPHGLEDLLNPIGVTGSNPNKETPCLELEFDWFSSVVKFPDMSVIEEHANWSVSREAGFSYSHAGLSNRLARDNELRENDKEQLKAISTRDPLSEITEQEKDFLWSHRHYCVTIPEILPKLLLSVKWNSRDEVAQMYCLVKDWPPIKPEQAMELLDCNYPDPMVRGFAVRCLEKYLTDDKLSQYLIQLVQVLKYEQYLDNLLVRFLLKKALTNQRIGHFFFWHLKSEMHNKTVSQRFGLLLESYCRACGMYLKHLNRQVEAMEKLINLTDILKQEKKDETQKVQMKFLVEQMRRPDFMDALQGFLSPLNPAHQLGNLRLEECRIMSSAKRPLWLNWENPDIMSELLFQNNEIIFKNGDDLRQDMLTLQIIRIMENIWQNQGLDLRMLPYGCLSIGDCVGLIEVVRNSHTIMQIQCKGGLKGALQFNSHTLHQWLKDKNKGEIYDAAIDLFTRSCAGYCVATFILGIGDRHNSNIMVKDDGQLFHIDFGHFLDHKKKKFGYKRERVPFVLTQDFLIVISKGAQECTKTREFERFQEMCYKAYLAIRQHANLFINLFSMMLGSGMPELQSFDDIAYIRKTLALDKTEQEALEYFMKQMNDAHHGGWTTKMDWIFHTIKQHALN
Sequence of Mitogen-activated protein kinase 1 (P28482 whole entry): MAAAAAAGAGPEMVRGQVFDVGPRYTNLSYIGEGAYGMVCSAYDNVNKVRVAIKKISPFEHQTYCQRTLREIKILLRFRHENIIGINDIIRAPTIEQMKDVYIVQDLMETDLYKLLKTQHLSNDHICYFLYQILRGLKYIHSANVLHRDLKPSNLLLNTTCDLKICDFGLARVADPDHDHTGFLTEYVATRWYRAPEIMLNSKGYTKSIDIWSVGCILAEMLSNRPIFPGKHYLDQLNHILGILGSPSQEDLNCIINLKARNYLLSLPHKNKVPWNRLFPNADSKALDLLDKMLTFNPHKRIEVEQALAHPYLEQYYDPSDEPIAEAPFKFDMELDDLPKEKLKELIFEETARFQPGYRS
Sequence of Tyrosine-protein kinase HCK (P08631 whole entry): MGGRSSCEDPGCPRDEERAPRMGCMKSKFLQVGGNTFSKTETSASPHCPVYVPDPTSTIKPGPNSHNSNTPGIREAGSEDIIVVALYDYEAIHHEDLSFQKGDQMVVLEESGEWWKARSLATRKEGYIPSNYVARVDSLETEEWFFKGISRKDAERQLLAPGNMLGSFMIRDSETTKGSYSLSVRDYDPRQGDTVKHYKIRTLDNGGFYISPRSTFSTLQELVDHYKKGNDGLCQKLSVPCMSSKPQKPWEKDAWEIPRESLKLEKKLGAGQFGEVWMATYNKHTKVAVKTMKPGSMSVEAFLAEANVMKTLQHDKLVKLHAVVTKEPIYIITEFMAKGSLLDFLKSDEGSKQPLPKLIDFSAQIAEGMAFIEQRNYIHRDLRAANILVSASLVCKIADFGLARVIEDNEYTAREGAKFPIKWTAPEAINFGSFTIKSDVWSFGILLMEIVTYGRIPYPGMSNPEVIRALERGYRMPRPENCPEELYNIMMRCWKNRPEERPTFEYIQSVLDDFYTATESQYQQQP

As a reminder, the IC50 is the concentration at which inhibition is half-maximal. As to `Cn1cc(/C=C2\Oc3cc(O)cc(O)c3C2=O)c2cccnc21`, the IC50 in data set [1] was 42 nM; in [2], 77 nM; in the data set with LNCaP, 6500 nM. Besides, the Ratio IC50 in the data set filed under Homo sapiens was 1.7.

For the compound `Cn1cc(/C=C2\Oc3cccc(O)c3C2=O)c2c(-c3ccc(C(=O)NCCO)cc3)ccnc21`, the IC50 stood at 27700 nM in data set [3]; 5900 nM in data set [4]; 35500 nM in data set [5]; 9700 nM in [6]; 45900 nM in data set [7]; 10600 nM in data set [8]. Besides, the IC50 in data set [9] was determined as 39200 nM; in data set [10], 27100 nM; on Aurora kinase B, 22200 nM; in [11], 50 nM; in data set [12], 6.5 nM; in [13], 50 nM.

The half-life is how long it takes for the measured level to halve. Regarding `Cn1cc(/C=C2\Oc3cccc(O)c3C2=O)c2c(N3CCC(C(=O)N4CCN(CCO)CC4)CC3)ccnc21`, the IC50 is 1.85 nM in data set [1], 25 nM in [2] and 1 nM with LNCaP. For the same compound, the half-life in data set [14] was above 30 min; in data set [15] it was 14 min. In addition, the Ratio IC50 in the data set filed under Homo sapiens is 13.

For the compound `Cn1cc(/C=C2\Oc3cccc(O)c3C2=O)c2c(-c3ccc(C(=O)N4CCN(CCO)CC4)cc3)ccnc21`, the IC50 in data set [1] worked out at 0.39 nM; with LNCaP, 1 nM. Moreover, the half-life in data set [14] and in data set [15] was above 30 min in each case. In addition, the Ratio IC50 in the data set listed under Homo sapiens turned out to be 256.

`CN1CCN(c2ccnc3c2c(/C=C2\Oc4cccc(O)c4C2=O)cn3C)CC1`: the IC50 worked out at 2.75 nM in data set [1] and 3 nM in the data set on LNCaP. The Ratio IC50 in the data set filed under Homo sapiens was determined as 63.

For the compound `CN(C)C(=O)c1ccc(-c2ccnc3c2c(/C=C2\Oc4cccc(O)c4C2=O)cn3C)cc1`, the IC50 was 0.55 nM in data set [1] and 4 nM in the data set with LNCaP. The Ratio IC50 in the data set filed under Homo sapiens stood at 65.

As for `Cn1cc(/C=C2\Oc3cccc(O)c3C2=O)c2c(-c3ccccc3)ccnc21`, in data set [1], the IC50 turned out to be 3.45 nM. This compound also showed a half-life in [14] of 22 min. Further, in the data set listed under Homo sapiens, the Ratio IC50 worked out at 25.8.

As for `CN1CCN(c2ccnc3c2c(/C=C2\Oc4cc(O)cc(O)c4C2=O)cn3C)CC1`, the IC50 in data set [2] worked out at 43 nM; in the data set on LNCaP, 110 nM. Besides, in the data set filed under Homo sapiens, the Ratio IC50 came out at 46.

Regarding `Cn1cc(/C=C2\Oc3cc(O)cc(O)c3C2=O)c2c(-c3ccccc3)ccnc21`, the IC50 in [1] is 0.46 nM; in the data set on LNCaP, 77 nM. The half-life in data set [14] is 20 min; in [15] it was 2 min. The Ratio IC50 in the data set listed under Homo sapiens is 137.

`CN1CCN(C(=O)c2ccc(-c3ccnc4c3c(/C=C3\Oc5cccc(O)c5C3=O)cn4C)cc2)CC1`: the half-life worked out at 28 min in data set [14] and 24 min in [15]. Moreover, the Ratio IC50 in the data set filed under Homo sapiens was 70. Also, the IC50 with LNCaP is 9 nM.

As for `Cn1cc(/C=C2\Oc3cccc(O)c3C2=O)c2c(N3CCC(C(=O)N4CCOCC4)CC3)ccnc21`, the half-life in data set [14] and in [15] was above 30 min in each case. Moreover, the Ratio IC50 in the data set listed under Homo sapiens was 45. Moreover, the IC50 in the data set on LNCaP is below 1 nM.

As for `Cn1cc(/C=C2\Oc3cccc(O)c3C2=O)c2c(N3CCC(C(=O)N4CC5CCC(C4)O5)CC3)ccnc21`, the figures for the half-life in data set [14] and in data set [15] were above 30 min and 16 min, respectively. Moreover, the figures for the IC50 (in [2]; with LNCaP) were 52 nM and 1 nM, respectively. Moreover, the Ratio IC50 in the data set filed under Homo sapiens came to 26.

In the case of `Cn1cc(/C=C2\Oc3cccc(O)c3C2=O)c2c(N3C4CCC3COC4)ccnc21`, the Ratio IC50 in the data set listed under Homo sapiens amounted to 9. Inhibition with LNCaP was half-maximal at 2 nM (IC50).

Take `Cn1cc(/C=C2\Oc3cccc(O)c3C2=O)c2c(-c3ccc(C(=O)N4CC5CCC(C4)O5)cc3)ccnc21`: the IC50 in [1] turned out to be 0.56 nM; with LNCaP, 8 nM. Besides, the values for the half-life in data set [14] and in data set [15] were 6 min and 2 min, respectively. Moreover, in the data set listed under Homo sapiens, the Ratio IC50 stood at 103.

On to `Cn1cc(/C=C2\Oc3cc(O)cc(O)c3C2=O)c2c(-c3ccccc3)cccc21`, for which the IC50 in data set [2] was determined as 1480 nM; in the data set with LNCaP, 1400 nM.

Regarding `Cn1cc(/C=C2\Oc3cccc(O)c3C2=O)c2c(N3CCOCC3)ccnc21`, the Ratio IC50 in the data set filed under Homo sapiens is 24. Besides, in the data set with LNCaP, it took 5 nM to reach half-maximal inhibition (IC50).

For the compound `Cn1cc(/C=C2\Oc3cccc(O)c3C2=O)c2c(-c3ccc(C(=O)N4CCOCC4)cc3)ccnc21`, the half-life in [14] was above 30 min; in [15] it was 10 min. Further, the Ratio IC50 in the data set filed under Homo sapiens was determined as 97. In the data set with LNCaP, this compound registered an IC50 of 1 nM.

For `Cn1cc(/C=C2\Oc3cccc(O)c3C2=O)c2c(N3CCC(CN)CC3)ccnc21`, the Ratio IC50 in the data set filed under Homo sapiens turned out to be 9. Moreover, in the data set with LNCaP, 75 nM corresponded to half-maximal inhibition (IC50).

In the case of `Cn1cc(/C=C2\Oc3cccc(O)c3C2=O)c2c(N3CCC(C(N)=O)CC3)ccnc21`, the IC50 in data set [1] was 0.72 nM; in the data set with LNCaP, 10 nM. Besides, the Ratio IC50 in the data set listed under Homo sapiens came to 41.

Regarding `CN(C)C(=O)c1ccccc1-c1ccnc2c1c(/C=C1\Oc3cccc(O)c3C1=O)cn2C`, the Ratio IC50 in the data set filed under Homo sapiens worked out at 32.8. Moreover, the IC50 in the data set with LNCaP was above 60000 nM.

Turning to `CCn1cc(/C=C2\Oc3cccc(O)c3C2=O)c2c(-c3ccc(C(=O)N4CCN(CCO)CC4)cc3)ccnc21`, the half-inhibitory concentration (IC50) turned out to be 455 nM in data set [2] and 4 nM in the data set with LNCaP. The Ratio IC50 in the data set filed under Homo sapiens was found to be 98.

Turning to `CN(C)C(=O)C1CCN(c2ccnc3c2c(/C=C2\Oc4cccc(O)c4C2=O)cn3C)CC1`, the IC50 in data set [1] worked out at 0.67 nM; in data set [2], 30 nM; in the data set on LNCaP it was 1 nM. In addition, the values for the half-life in data set [14] and in data set [15] were above 30 min and 20 min, respectively. In the data set filed under Homo sapiens, the Ratio IC50 was determined as 46.

Consider `CN1CCN(C(=O)C2CCN(c3ccnc4c3c(/C=C3\Oc5cccc(O)c5C3=O)cn4C)CC2)CC1`, for which the half-life in data set [14] and in data set [15] was above 30 min each time. Besides, the Ratio IC50 in the data set filed under Homo sapiens was 12. This compound returned an IC50 in the data set on LNCaP below 1 nM.

On to `Cn1cc(/C=C2\Oc3cccc(O)c3C2=O)c2c(N3CCC(N)CC3)ccnc21`, for which the Ratio IC50 in the data set filed under Homo sapiens was 6. Moreover, the midpoint of inhibition in the data set on LNCaP, the IC50, lay at 240 nM.

As to `Cn1cc(/C=C2\Oc3cc(O)ccc3C2=O)c2c(-c3ccccc3)ccnc21`, the Ratio IC50 in the data set listed under Homo sapiens was determined as 11. In the data set with LNCaP, this compound displayed an IC50 of 1800 nM.

Take `CN(C)C(=O)c1cccc(-c2ccnc3c2c(/C=C2\Oc4cccc(O)c4C2=O)cn3C)c1`: the Ratio IC50 in the data set listed under Homo sapiens was 20.5. For the same compound, the midpoint of inhibition in the data set with LNCaP, the IC50, lay at 600 nM.

For `Cn1cc(/C=C2\Oc3cccc(O)c3C2=O)c2c(N3CC4CCC(C3)O4)ccnc21`, the IC50 is 0.38 nM in data set [1] and 2 nM in the data set with LNCaP. The Ratio IC50 in the data set filed under Homo sapiens amounted to 274.
